One experiment concerns VIM-1. Particulars: cited from earlier work.
Experiment [1] has as its target T1, IMP-1 (Serratia marcescens, UniProt P52699). Particulars: cited from earlier work.
In experiment [2] the target is T2, NDM-1 (Klebsiella pneumoniae, UniProt C7C422). Particulars: read-out: IC50 NDM-1; cited from earlier work.
In another experiment the test system is E. coli (NDM-1). Put plainly: Synergy assay: MIC of meropenem in combination with test compound. The experiment is classed as cell-based.
In a further experiment the test system is E. cloacae (IMP-1). The experiment is described as above. The experiment is classed as cell-based.
A further experiment deals with IMP-28 (Klebsiella oxytoca, UniProt G4WB26). Put plainly: Enzyme inhibition assay with nitrocefin as chromogenic substrate. Format: biochemical. Particulars: for decrease of activity against IMP-28 relative to 8: from IC50 data of Table 2.
For experiment [3], the target named is T1, IMP-1. Described as above. Format: biochemical. Particulars: for decrease of activity against IMP-1 relative to 8: from IC50 data of Table 2.
In the next experiment the test system is K. pneumoniae (IMP-28). Put plainly: Synergy assay: MIC of meropenem in combination with test compound. Format: cell-based.
Another experiment concerns E. coli (VIM-2). The experiment is described as above. Format: cell-based.
For experiment [4], the target named is T2, NDM-1. The experiment is described as follows: Enzyme inhibition assay with nitrocefin as chromogenic substrate. Format: biochemical. A digest of the protocol:
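Recombinant NDM-1 (6 nM) in 50 mM HEPES pH 7.2 with 1 μM ZnSO₄ and 0.01% Triton X-100 was preincubated with a range of test compound concentrations for 15–60 min at 25 °C. Nitrocefin (10 μM, ∼2 × K_M) was then added and A492 was read at once over 30 cycles. For time 0, enzyme was added last. IC50 came from initial velocities, in three independent replicates.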

A further experiment concerns the target VIM-2 (Escherichia coli, UniProt Q5U7L7). Particulars: cited from earlier work.
In a further experiment the test system is IMP family. To be noted: cited from earlier work.
The mark [5] stands for this setting: test compound 0 μg/mL (meropenem alone, baseline).
Setting [6] is: mean ± SD, nitrocefin substrate.

The source of these data is article PMC8273888 (Journal of Medicinal Chemistry, 2021).

Each structure is given as a SMILES string. Read-outs that look alike come from different tables or passages of the source. Where only a bound is given, the exact number is not on record here.

T1 sequence (P52699 19-246, looked up, species assumed): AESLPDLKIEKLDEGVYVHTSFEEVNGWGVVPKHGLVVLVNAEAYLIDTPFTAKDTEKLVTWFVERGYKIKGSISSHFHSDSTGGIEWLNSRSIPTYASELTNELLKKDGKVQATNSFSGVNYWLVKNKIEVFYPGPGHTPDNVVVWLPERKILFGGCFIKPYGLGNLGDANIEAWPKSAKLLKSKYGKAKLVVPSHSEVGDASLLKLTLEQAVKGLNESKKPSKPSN
T2 sequence (C7C422 29-270, looked up, species assumed): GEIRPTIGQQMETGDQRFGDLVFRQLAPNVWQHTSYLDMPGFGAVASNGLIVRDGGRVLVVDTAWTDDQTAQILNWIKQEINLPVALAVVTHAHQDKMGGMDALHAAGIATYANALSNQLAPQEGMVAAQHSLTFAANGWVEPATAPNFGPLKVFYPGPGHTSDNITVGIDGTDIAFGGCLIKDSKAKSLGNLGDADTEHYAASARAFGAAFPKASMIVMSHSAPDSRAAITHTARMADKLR
Sequence of IMP-28 (G4WB26 20-246): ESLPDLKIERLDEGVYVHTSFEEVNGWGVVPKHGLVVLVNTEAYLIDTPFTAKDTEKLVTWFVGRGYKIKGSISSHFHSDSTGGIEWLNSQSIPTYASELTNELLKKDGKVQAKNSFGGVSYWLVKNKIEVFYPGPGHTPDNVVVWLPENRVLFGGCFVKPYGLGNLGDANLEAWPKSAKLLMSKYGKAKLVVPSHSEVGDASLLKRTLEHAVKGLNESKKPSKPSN

As a reminder, the IC50 is the midpoint of a concentration-inhibition curve. As for `O=C(O)c1ncsc1NS(=O)(=O)c1cccnc1` [ANT431], in the experiment with VIM-1, the “inhibitory activity against VIM-1” value is “remain resistant”. Besides, the “inhibitory activity against IMP-1” value on IMP-1 [1] is given as “remain resistant”. The IC50 on NDM-1 [2] is 2670 nM.
Regarding `O=C(Cc1ccccc1)N[C@@H]1C(=O)N2C(C(=O)O)=C(CSCC(=O)c3ccccc3)CS[C@H]12` [Compound 6], the “meropenem MIC” value with E. coli (NDM-1) (setting [5]) is 32 µg/mL. In the experiment with E. cloacae (IMP-1) (test compound 128 μg/mL), the “Fold reduction of MIC (meropenem)” value is 4 (4) fold and the “meropenem MIC” value was 4 (4) μg/mL.
For `O=C(Cc1ccccc1)N[C@H](C(=O)O)[C@@H]1N=C(C(=O)O)C(CSC(C(=O)O)c2ccccc2)CS1` (stereo partly drawn) [Compound 8H], the “IC50 IMP-28” value at IMP-28 (setting [6]) is on record as “sub-micromolar”. Also, the “IC50 IMP-1” value against IMP-1 [3] (setting [6]) is recorded as “sub-micromolar”.
For the compound `O=C(Cc1ccccc1)N[C@@H]1C(=O)N2C(C(=O)O)=C(CSC(C(=O)O)c3ccccc3)CS[C@H]12` (stereo partly drawn) [Compound 8], the “Fold reduction of MIC (meropenem)” value in the experiment on K. pneumoniae (IMP-28) (test compound 32 μg/mL), with K. pneumoniae (IMP-28) (test compound 64 μg/mL) and in the experiment with K. pneumoniae (IMP-28) (test compound 128 μg/mL) was at least 64 fold in each case.
As to `O=C(Cc1ccccc1)N[C@@H]1C(=O)N2C(C(=O)O)=C(CS[C@H](Cc3ccccc3)C(=O)O)CS[C@H]12` [Compound 9], the “Fold reduction of MIC (meropenem)” value with K. pneumoniae (IMP-28) (test compound 32 μg/mL), in the experiment with K. pneumoniae (IMP-28) (test compound 64 μg/mL) and in the experiment on K. pneumoniae (IMP-28) (test compound 128 μg/mL) was at least 64 fold in each case. Besides, at IMP-28 (more potent than 10), the “potency relative to diastereomer 10 against IMP-28” value is about 30 fold. Besides, the “potency relative to diastereomer 10 against IMP-1” value at IMP-1 [3] (more potent than 10) is recorded as “ca. 10 fold”.
With `O=C(Cc1ccccc1)N[C@@H]1C(=O)N2C(C(=O)O)=C(CS[C@@H](Cc3ccccc3)C(=O)O)CS[C@H]12` [Compound 10], in the experiment on E. cloacae (IMP-1) (test compound 128 μg/mL), the “Fold reduction of MIC (meropenem)” value is given as 4 (4) fold and the “meropenem MIC” value was 4 (4) μg/mL.
As for `O=C(Cc1ccccc1)N[C@@H]1C(=O)N2C(C(=O)O)=C(CSCc3ccccc3)CS[C@H]12` [Compound 11], the “meropenem MIC” value in the experiment with E. coli (NDM-1) (setting [5]) was 32 µg/mL; with E. coli (VIM-2) (test compound 32 μg/mL) it was 2 (2) μg/mL; in the experiment on E. coli (VIM-2) (test compound 64 μg/mL), 2 (2) μg/mL; with E. cloacae (IMP-1) (setting [5]) it was 32 µg/mL. In addition, the “decrease of activity against IMP-28 relative to 8” value on IMP-28 is recorded as “ca. 100 fold”. Also, the “Fold reduction of MIC (meropenem)” value with E. coli (VIM-2) (test compound 32 μg/mL) and in the experiment with E. coli (VIM-2) (test compound 64 μg/mL) was 2 (2) fold throughout. The IC50 against NDM-1 [4] is over 100 µM. Also, the “decrease of activity against IMP-1 relative to 8” value on IMP-1 [3] was “ca. 100 fold”.
`O=C(Cc1ccccc1)N[C@@H]1C(=O)N2C(C(=O)O)=C(CSCCc3ccccc3)CS[C@H]12` [Compound 12]: the “meropenem MIC” value with E. coli (NDM-1) (setting [5]) amounted to 64 µg/mL. The IC50 against NDM-1 [4] is over 100 µM.
As for `O=C(O)CSCC1=C(C(=O)O)N2C(=O)[C@@H](NC(=O)Cc3ccccc3)[C@H]2SC1` [Compound 13], the “meropenem MIC” value with E. coli (NDM-1) (setting [5]) was 32 µg/mL; in the experiment on E. coli (VIM-2) (test compound 32 μg/mL), 2 (2) μg/mL; in the experiment with E. coli (VIM-2) (test compound 64 μg/mL) it was 2 (2) μg/mL; with E. cloacae (IMP-1) (test compound 128 μg/mL), 4 (4) μg/mL. Further, the “decrease of activity against IMP-28 relative to 8” value on IMP-28 is reported as “ca. 100 fold”. For the same compound, the “Fold reduction of MIC (meropenem)” value is 2 (2) fold with E. coli (VIM-2) (test compound 32 μg/mL), 2 (2) fold with E. coli (VIM-2) (test compound 64 μg/mL) and 4 (4) fold with E. cloacae (IMP-1) (test compound 128 μg/mL). The compound further returned an IC50 against IMP-1 [3] of over 100 µM. The “decrease of activity against IMP-1 relative to 8” value at IMP-1 [3] is listed as “ca. 100 fold”.
As for `CC1=C(C(=O)O)N2C(=O)[C@@H](NC(=O)Cc3ccccc3)[C@H]2SC1` [Compound 15], the figures for the “meropenem MIC” value in the experiment on E. coli (NDM-1) (setting [5]), in the experiment on E. coli (VIM-2) (test compound 32 μg/mL) and with E. coli (VIM-2) (test compound 64 μg/mL) were 32 µg/mL, 2 (2) μg/mL and 2 (2) μg/mL, respectively. Moreover, the “decrease of activity against IMP-28 relative to 8” value at IMP-28 is recorded as “ca. 100 fold”. Further, the “Fold reduction of MIC (meropenem)” value with E. coli (VIM-2) (test compound 32 μg/mL) and with E. coli (VIM-2) (test compound 64 μg/mL) was 2 (2) fold throughout. Besides, the IC50 against NDM-1 [4] and at IMP-1 [3] was over 100 µM each time. In addition, on IMP-1 [3], the “decrease of activity against IMP-1 relative to 8” value is “ca. 100 fold”.
With `O=C(O)c1cccc(C(=O)O)n1` [DPA, Dipicolinic acid, reference compound], the “meropenem MIC” value was at most 0.031 µg/mL with K. pneumoniae (IMP-28) (test compound 64 μg/mL); at most 0.031 µg/mL in the experiment on K. pneumoniae (IMP-28) (test compound 128 μg/mL); at most 0.5 µg/mL with E. coli (NDM-1) (test compound 128 μg/mL); 4 µg/mL with E. coli (VIM-2) (setting [5]); at most 0.063 µg/mL with E. coli (VIM-2) (test compound 32 μg/mL); at most 0.063 µg/mL in the experiment with E. coli (VIM-2) (test compound 64 μg/mL). Further, the “meropenem MIC” value in the experiment on E. coli (VIM-2) (test compound 128 μg/mL) is at most 0.063 µg/mL.
As for `NCCN[C@H]1CC[C@H](CC(=O)N[C@H]2Cc3cccc(C(=O)O)c3OB2O)CC1` [taniborbactam], the “IC50 VIM-2” value at VIM-2 was “sub-micromolar”. The “inhibition of the IMP family” value in the experiment on IMP family is “weak inhibition”.
